Assay results from ChEMBL document CHEMBL1145427, “Quick assembly of 1,4-diphenyltriazoles as probes targeting beta-amyloid aggregates in Alzheimer's disease” (J Med Chem, 2007).

What was measured:
[1] = Displacement of [125I]IMPY from beta amyloid protein plaques in Alzheimer's disease patient brain; parameters: species or system Homo sapiens
Outline: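 Competition binding to pooled gray-matter homogenates from four AD brains (approximately 100 mg wet tissue/mL in PBS pH 7.4; 20–50 μg per tube). [125I]2 at 0.04–0.06 nM; inhibitors 10^-5–10^-10 M in PBS with 0.1% BSA; final volume 1 mL. Nonspecific binding with 600 nM 2. Incubated 37 °C, 2 h; GF/B filtration, gamma counting. Ki from nonlinear regression.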

[2] = system: Spleen; experiment: Biodistribution in ICR mouse spleen at 5 to 10 uCi, iv after 30 mins; format: ADME, organism-based; details: in vivo, 0.5 h
Outline: (§1)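 Male ICR mice (22–25 g) under isoflurane anesthesia; [125I] or [18F] tracer (5–10 μCi) in 0.15 mL of 0.1% bovine serum albumin solution injected into the tail vein. Groups of n = 3 per time point, killed by cervical dislocation. Organs removed, weighed and gamma-counted against diluted aliquots of injected dose, giving % dose/organ and % ID/g. Total blood activity assumed as 7% of body weight.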

[3] = system: Brain; experiment: Biodistribution in ICR mouse brain at 5 to 10 uCi, iv after 30 mins; format: ADME, organism-based; details: in vivo, 0.5 h; outline: as §1
[4] = system: Spleen; experiment: Biodistribution in ICR mouse spleen at 5 to 10 uCi, iv after 2 mins; format: ADME, organism-based; details: in vivo; outline: as §1
[5] = system: Zone of skin; experiment: Biodistribution in ICR mouse skin at 5 to 10 uCi, iv after 2 hrs; format: ADME, organism-based; details: in vivo; outline: as §1
[6] = system: Liver; experiment: Biodistribution in ICR mouse liver at 5 to 10 uCi, iv after 30 mins; format: ADME, organism-based; details: in vivo, 0.5 h; outline: as §1
[7] = system: Kidney; experiment: Biodistribution in ICR mouse kidney at 5 to 10 uCi, iv after 1 hr; format: ADME, organism-based; details: in vivo; outline: as §1
[8] = system: Muscle tissue; experiment: Biodistribution in ICR mouse muscle at 5 to 10 uCi, iv after 2 mins; format: ADME, organism-based; details: in vivo; outline: as §1
[9] = system: Blood; experiment: Biodistribution in ICR mouse blood at 5 to 10 uCi, iv after 30 mins; format: ADME, organism-based; details: in vivo, 0.5 h; outline: as §1
[10] = system: Zone of skin; experiment: Biodistribution in ICR mouse skin at 5 to 10 uCi, iv after 30 mins; format: ADME, organism-based; details: in vivo, 0.5 h; outline: as §1
[11] = system: Lung; experiment: Biodistribution in ICR mouse lung at 5 to 10 uCi, iv after 2 hrs; format: ADME, organism-based; details: in vivo; outline: as §1
[12] = system: Blood; experiment: Biodistribution in ICR mouse blood at 5 to 10 uCi, iv after 2 hrs; format: ADME, organism-based; details: in vivo; outline: as §1
[13] = system: Thyroid gland; experiment: Biodistribution in ICR mouse thyroid at 5 to 10 uCi, iv after 30 mins; format: ADME, organism-based; details: in vivo, 0.5 h; outline: as §1
[14] = system: Zone of skin; experiment: Biodistribution in ICR mouse skin at 5 to 10 uCi, iv after 2 mins; format: ADME, organism-based; details: in vivo; outline: as §1
[15] = system: Brain; experiment: Biodistribution in ICR mouse brain at 5 to 10 uCi, iv after 2 mins; format: ADME, organism-based; details: in vivo; outline: as §1
[16] = system: Kidney; experiment: Biodistribution in ICR mouse kidney at 5 to 10 uCi, iv after 2 mins; format: ADME, organism-based; details: in vivo; outline: as §1
[17] = system: Lung; experiment: Biodistribution in ICR mouse lung at 5 to 10 uCi, iv after 1 hr; format: ADME, organism-based; details: in vivo; outline: as §1
[18] = system: Heart; experiment: Biodistribution in ICR mouse heart at 5 to 10 uCi, iv after 2 mins; format: ADME, organism-based; details: in vivo; outline: as §1
[19] = system: Spleen; experiment: Biodistribution in ICR mouse spleen at 5 to 10 uCi, iv after 2 hrs; format: ADME, organism-based; details: in vivo; outline: as §1
[20] = system: Blood; experiment: Biodistribution in ICR mouse blood at 5 to 10 uCi, iv after 1 hr; format: ADME, organism-based; details: in vivo; outline: as §1
[21] = system: Zone of skin; experiment: Biodistribution in ICR mouse skin at 5 to 10 uCi, iv after 1 hr; format: ADME, organism-based; details: in vivo; outline: as §1
[22] = system: Heart; experiment: Biodistribution in ICR mouse heart at 5 to 10 uCi, iv after 2 hrs; format: ADME, organism-based; details: in vivo; outline: as §1
[23] = system: Brain; experiment: Biodistribution in ICR mouse brain at 5 to 10 uCi, iv after 1 hr; format: ADME, organism-based; details: in vivo; outline: as §1
[24] = system: Brain; experiment: Biodistribution in ICR mouse brain at 5 to 10 uCi, iv after 2 hrs; format: ADME, organism-based; details: in vivo; outline: as §1
[25] = system: Liver; experiment: Biodistribution in ICR mouse liver at 5 to 10 uCi, iv after 2 hrs; format: ADME, organism-based; details: in vivo; outline: as §1
[26] = system: Thyroid gland; experiment: Biodistribution in ICR mouse thyroid at 5 to 10 uCi, iv after 2 mins; format: ADME, organism-based; details: in vivo; outline: as §1
[27] = system: Muscle tissue; experiment: Biodistribution in ICR mouse muscle at 5 to 10 uCi, iv after 2 hrs; format: ADME, organism-based; details: in vivo; outline: as §1
[28] = system: Liver; experiment: Biodistribution in ICR mouse liver at 5 to 10 uCi, iv after 2 mins; format: ADME, organism-based; details: in vivo; outline: as §1
[29] = system: Thyroid gland; experiment: Biodistribution in ICR mouse thyroid at 5 to 10 uCi, iv after 2 hrs; format: ADME, organism-based; details: in vivo; outline: as §1
[30] = system: Kidney; experiment: Biodistribution in ICR mouse kidney at 5 to 10 uCi, iv after 30 mins; format: ADME, organism-based; details: in vivo, 0.5 h; outline: as §1
[31] = system: Heart; experiment: Biodistribution in ICR mouse heart at 5 to 10 uCi, iv after 1 hr; format: ADME, organism-based; details: in vivo; outline: as §1
[32] = system: Heart; experiment: Biodistribution in ICR mouse heart at 5 to 10 uCi, iv after 30 mins; format: ADME, organism-based; details: in vivo, 0.5 h; outline: as §1
[33] = Partition coefficient, log P of the compound; format: physicochemical; details: octanol/water
Outline: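 [125I] or [18F] tracer mixed with 3 g each of 1-octanol and 0.1 M phosphate buffer pH 7.4. Vortexed 3 min at room temperature, then centrifuged 5 min. Two 0.5 g samples from each layer counted; PC is the ratio of cpm/g in octanol to cpm/g in buffer. The octanol layer was repartitioned until values were consistent.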

[34] = system: Muscle tissue; experiment: Biodistribution in ICR mouse muscle at 5 to 10 uCi, iv after 30 mins; format: ADME, organism-based; details: in vivo, 0.5 h; outline: as §1
[35] = system: Blood; experiment: Biodistribution in ICR mouse blood at 5 to 10 uCi, iv after 2 mins; format: ADME, organism-based; details: in vivo; outline: as §1
[36] = system: Lung; experiment: Biodistribution in ICR mouse lung at 5 to 10 uCi, iv after 30 mins; format: ADME, organism-based; details: in vivo, 0.5 h; outline: as §1
[37] = system: Lung; experiment: Biodistribution in ICR mouse lung at 5 to 10 uCi, iv after 2 mins; format: ADME, organism-based; details: in vivo; outline: as §1
[38] = system: Spleen; experiment: Biodistribution in ICR mouse spleen at 5 to 10 uCi, iv after 1 hr; format: ADME, organism-based; details: in vivo; outline: as §1
[39] = system: Muscle tissue; experiment: Biodistribution in ICR mouse muscle at 5 to 10 uCi, iv after 1 hr; format: ADME, organism-based; details: in vivo; outline: as §1
[40] = system: Liver; experiment: Biodistribution in ICR mouse liver at 5 to 10 uCi, iv after 1 hr; format: ADME, organism-based; details: in vivo; outline: as §1
[41] = system: Thyroid gland; experiment: Biodistribution in ICR mouse thyroid at 5 to 10 uCi, iv after 1 hr; format: ADME, organism-based; details: in vivo; outline: as §1
[42] = system: Kidney; experiment: Biodistribution in ICR mouse kidney at 5 to 10 uCi, iv after 2 hrs; format: ADME, organism-based; details: in vivo; outline: as §1

Compound: CN(C)c1ccc(-c2cn(-c3ccc(OCCO)cc3)nn2)cc1
- Ki [1]: 10 nM

Compound: CN(C)c1ccc(-c2cn(-c3ccc(OCCOCCOCCF)cc3)nn2)cc1
- Ki [1]: 8.4 nM

Compound: CNc1ccc(-c2cn(-c3ccc(OCCOCCOCCF)cc3)nn2)cc1
- Ki [1]: 30 nM

Compound: CN(C)c1ccc(-c2cn(-c3ccc([125I])cc3)nn2)cc1
- Drug uptake [2]: 1.35 % ID/g
- Drug uptake [3]: 1.94 % ID/g
- Drug uptake [4]: 5.32 % ID/g
- Drug uptake [5]: 1.19 % ID/g
- Drug uptake [6]: 6.93 % ID/g
- Drug uptake [7]: 2.13 % ID/g
- Drug uptake [8]: 0.76 % ID/g
- Drug uptake [9]: 1.63 % ID/g
- Drug uptake [10]: 2.2 % ID/g
- Drug uptake [11]: 1.43 % ID/g
- Drug uptake [12]: 1.21 % ID/g
- Drug uptake [13]: 11 % ID/g
- Drug uptake [14]: 0.71 % ID/g
- Drug uptake [15]: 7.22 % ID/g
- Drug uptake [16]: 11.5 % ID/g
- Drug uptake [17]: 1.66 % ID/g
- Drug uptake [18]: 6.61 % ID/g
- Drug uptake [19]: 0.69 % ID/g
- Drug uptake [20]: 1.33 % ID/g
- Drug uptake [21]: 1.93 % ID/g
- Drug uptake [22]: 0.56 % ID/g
- Drug uptake [23]: 0.64 % ID/g
- Drug uptake [24]: 0.29 % ID/g
- Drug uptake [25]: 2.49 % ID/g
- Drug uptake [26]: 3.17 % ID/g
- Drug uptake [27]: 0.36 % ID/g
- Drug uptake [28]: 17.4 % ID/g
- Drug uptake [29]: 89.1 % ID/g
- Drug uptake [30]: 3.66 % ID/g
- Drug uptake [31]: 0.78 % ID/g
- Drug uptake [32]: 1.34 % ID/g
- logP [33]: 3.4
- Drug uptake [34]: 1.11 % ID/g
- Drug uptake [35]: 2.84 % ID/g
- Drug uptake [36]: 2.55 % ID/g
- Drug uptake [37]: 8.93 % ID/g
- Drug uptake [38]: 0.89 % ID/g
- Drug uptake [39]: 0.61 % ID/g
- Drug uptake [40]: 3.74 % ID/g
- Drug uptake [41]: 17 % ID/g
- Drug uptake [42]: 1.52 % ID/g
